Measurements as given in ChEMBL document CHEMBL4052830, “Dual Nicotinic Acetylcholine Receptor α4β2 Antagonists/α7 Agonists: Synthesis, Docking Studies, and Pharmacological Evaluation of Tetrahydroisoquinolines and Tetrahydroisoquinolinium Salts” (J Med Chem, 2018).
The source made the active and inactive calls. The calls are words filed in the database; no cut-off is given here.

What was measured:
[1] = molecular target: Neuronal acetylcholine receptor; alpha4/beta2 (Rattus norvegicus, UniProt P09483+P12390); test: Displacement of [3H]epibatidine from rat alpha4beta2 nAChR expressed in HEK293 cell membranes after 4 hrs by scintillation counting method
Summary of the method: (§1)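 Membranes from HEK293 lines stably expressing α3β4, α4β4 or α4β2 nAChR, [3H]epibatidine competition binding. Ki came from concentration-inhibition curves. Means of 3–5 experiments in duplicate.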

[2] = molecular target: Neuronal acetylcholine receptor; alpha4/beta4 (Rattus norvegicus, UniProt P09483+P12392); test: Displacement of [3H]epibatidine from rat alpha4beta4 nAChR expressed in HEK293 cell membranes after 4 hrs by scintillation counting method; summary of the method: as §1
[3] = molecular target: T1, Neuronal acetylcholine receptor; alpha3/beta4 (Rattus norvegicus, UniProt P04757+P12392); test: Displacement of [3H]epibatidine from rat alpha3beta4 nAChR expressed in HEK293 cell membranes after 4 hrs by scintillation counting method; summary of the method: as §1
[4] = molecular target: T1, Neuronal acetylcholine receptor; alpha3/beta4; test: Antagonist activity at rat alpha3beta4 nAChR expressed in HEK293 cells assessed as inhibition of (S)-nicotine-induced […] response measured up to 90 secs by FMP assay; format: cell-based
Summary of the method: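 Rat α3β4 nAChR in stably expressing HEK293 cells, FLIPR Membrane Potential Blue assay. Antagonist mode against (S)-nicotine at EC70–EC90. IC50 derived from concentration-inhibition curves. Means of 3–5 experiments in duplicate.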

[5] = molecular target: Nicotinic acetylcholine receptor alpha-4/beta-2 (Mus musculus, UniProt Q8R493+Q9ERK7); test: Antagonist activity at mouse alpha4beta2 nAChR expressed in HEK293 cells assessed as inhibition of (S)-nicotine-induced […] response measured up to 90 secs by FMP assay; format: cell-based
Summary of the method: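 Mouse α4β2 nAChR in stably expressing HEK293T cells, FLIPR Membrane Potential Blue assay. IC50 came from concentration-inhibition curves. Means of 3–5 experiments in duplicate.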

[6] = molecular target: T2, Neuronal acetylcholine receptor subunit alpha-7 (Homo sapiens, UniProt P36544); test: Antagonist activity at human alpha7 nAChR expressed in HEK293 cells co-expressing Ric-3/NACHO assessed as inhibition of ACh-induced calcium mobilization measured up to 90 secs in presence of PNU-120596 by FLIPR assay; format: cell-based
Summary of the method: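 Human α7 nAChR stably co-expressed with Ric-3/NACHO in HEK293 cells. Antagonist mode in the Ca2+/Fluo-4 assay: test ligand inhibits acetylcholine at EC70–EC90, with 3 μM PNU-120596 in the buffer. IC50 came from concentration-inhibition curves. Means of 3–5 experiments run in duplicate.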

[7] = molecular target: T2, Neuronal acetylcholine receptor subunit alpha-7; test: Agonist activity at human alpha7 nAChR expressed in HEK293 cells co-expressing Ric-3/NACHO assessed as induction of calcium mobilization measured up to 90 secs in presence of PNU-120596 by FLIPR assay; format: cell-based
Summary of the method: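 Human α7 nAChR stably co-expressed with Ric-3 and NACHO in HEK293 cells, Ca2+/Fluo-4 fluorescence assay. Assay buffer held 3 μM PNU-120596 (α7 PAM) to slow desensitization. Agonist concentration-response curves gave EC50 and Rmax. Means of 3–5 experiments run in duplicate.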

[8] = molecular target: T2, Neuronal acetylcholine receptor subunit alpha-7; test: Agonist activity at human alpha7 nAChR expressed in HEK293 cells co-expressing Ric-3/NACHO assessed as induction of calcium mobilization at 30 uM measured up to 90 secs in presence of PNU-120596 by FLIPR assay; format: cell-based
Rattus norvegicus [9] = organism: Rattus norvegicus; test: Selectivity ratio of Ki for rat alpha4beta4 nAChR to Ki for rat alpha4beta2 nAChR
Rattus norvegicus [10] = organism: Rattus norvegicus; test: Selectivity ratio of Ki for rat alpha3beta4 nAChR to Ki for rat alpha4beta2 nAChR
[11] = molecular target: Neuronal acetylcholine receptor; alpha4/beta2 (Rattus norvegicus) (UniProt P09483+P12390); test: Potency index, ratio of DHbetaE Ki to test compound Ki for rat alpha4beta2 nAChR; format: protein-complex assay
[12] = molecular target: T2, Neuronal acetylcholine receptor subunit alpha-7; test: Agonist activity at human alpha7 nAChR expressed in HEK293 cells co-expressing Ric-3/NACHO assessed as induction of calcium mobilization at 0.3 to 3 uM measured up to 90 secs in presence of PNU-120596 by FLIPR assay; format: cell-based
[13] = molecular target: T2, Neuronal acetylcholine receptor subunit alpha-7; test: Agonist activity at human alpha7 nAChR expressed in HEK293 cells co-expressing Ric-3/NACHO assessed as induction of calcium mobilization at >= 10 uM measured up to 90 secs in presence of PNU-120596 by FLIPR assay; format: cell-based

Chain of Nicotinic acetylcholine receptor alpha-4/beta-2 (Q9ERK7 whole entry): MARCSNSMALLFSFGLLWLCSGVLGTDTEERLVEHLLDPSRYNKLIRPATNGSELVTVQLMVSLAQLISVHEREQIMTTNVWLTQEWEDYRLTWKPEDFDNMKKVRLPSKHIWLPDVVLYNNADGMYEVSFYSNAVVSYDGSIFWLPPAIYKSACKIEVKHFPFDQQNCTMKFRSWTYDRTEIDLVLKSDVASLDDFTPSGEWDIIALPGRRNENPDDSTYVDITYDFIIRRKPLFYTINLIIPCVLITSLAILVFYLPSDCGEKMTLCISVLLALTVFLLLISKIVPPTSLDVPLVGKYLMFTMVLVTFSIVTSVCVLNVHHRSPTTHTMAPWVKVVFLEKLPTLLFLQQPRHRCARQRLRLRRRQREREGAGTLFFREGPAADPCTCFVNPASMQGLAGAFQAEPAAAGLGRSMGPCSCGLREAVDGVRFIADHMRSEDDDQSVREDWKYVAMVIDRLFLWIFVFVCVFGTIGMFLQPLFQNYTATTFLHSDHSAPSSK
Chain of Nicotinic acetylcholine receptor alpha-4/beta-2 (Q8R493 whole entry): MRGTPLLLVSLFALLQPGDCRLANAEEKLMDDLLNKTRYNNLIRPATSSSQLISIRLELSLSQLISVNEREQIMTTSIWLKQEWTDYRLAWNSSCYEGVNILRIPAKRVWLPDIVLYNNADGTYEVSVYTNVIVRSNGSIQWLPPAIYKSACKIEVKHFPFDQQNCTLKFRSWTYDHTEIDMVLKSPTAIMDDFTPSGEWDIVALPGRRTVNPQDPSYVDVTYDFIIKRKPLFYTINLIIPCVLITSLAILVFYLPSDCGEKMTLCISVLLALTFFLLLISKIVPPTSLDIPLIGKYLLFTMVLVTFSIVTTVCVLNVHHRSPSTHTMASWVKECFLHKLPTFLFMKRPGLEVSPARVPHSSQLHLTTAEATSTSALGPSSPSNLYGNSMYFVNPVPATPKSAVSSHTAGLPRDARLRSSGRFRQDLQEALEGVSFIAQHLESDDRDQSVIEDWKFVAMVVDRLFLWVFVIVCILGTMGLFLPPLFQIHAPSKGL
Chain of Neuronal acetylcholine receptor; alpha4/beta4 (P09483 whole entry): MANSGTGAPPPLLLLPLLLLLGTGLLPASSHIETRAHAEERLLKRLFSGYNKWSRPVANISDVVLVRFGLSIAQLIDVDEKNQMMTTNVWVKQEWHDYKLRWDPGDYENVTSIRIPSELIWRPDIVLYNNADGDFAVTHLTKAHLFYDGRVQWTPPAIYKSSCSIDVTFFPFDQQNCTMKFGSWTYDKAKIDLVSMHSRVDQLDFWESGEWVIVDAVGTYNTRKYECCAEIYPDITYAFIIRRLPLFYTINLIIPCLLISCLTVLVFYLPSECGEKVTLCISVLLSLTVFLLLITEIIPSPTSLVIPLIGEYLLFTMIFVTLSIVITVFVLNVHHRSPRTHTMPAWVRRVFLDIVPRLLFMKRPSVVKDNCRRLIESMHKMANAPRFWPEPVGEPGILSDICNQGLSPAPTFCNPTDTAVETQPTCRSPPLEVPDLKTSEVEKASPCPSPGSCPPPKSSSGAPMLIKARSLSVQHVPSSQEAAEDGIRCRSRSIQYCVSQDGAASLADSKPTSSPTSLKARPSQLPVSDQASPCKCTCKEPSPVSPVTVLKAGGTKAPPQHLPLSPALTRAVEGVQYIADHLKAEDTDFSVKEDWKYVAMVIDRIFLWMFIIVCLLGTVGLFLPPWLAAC
Chain of Neuronal acetylcholine receptor; alpha4/beta4 (P12392 whole entry): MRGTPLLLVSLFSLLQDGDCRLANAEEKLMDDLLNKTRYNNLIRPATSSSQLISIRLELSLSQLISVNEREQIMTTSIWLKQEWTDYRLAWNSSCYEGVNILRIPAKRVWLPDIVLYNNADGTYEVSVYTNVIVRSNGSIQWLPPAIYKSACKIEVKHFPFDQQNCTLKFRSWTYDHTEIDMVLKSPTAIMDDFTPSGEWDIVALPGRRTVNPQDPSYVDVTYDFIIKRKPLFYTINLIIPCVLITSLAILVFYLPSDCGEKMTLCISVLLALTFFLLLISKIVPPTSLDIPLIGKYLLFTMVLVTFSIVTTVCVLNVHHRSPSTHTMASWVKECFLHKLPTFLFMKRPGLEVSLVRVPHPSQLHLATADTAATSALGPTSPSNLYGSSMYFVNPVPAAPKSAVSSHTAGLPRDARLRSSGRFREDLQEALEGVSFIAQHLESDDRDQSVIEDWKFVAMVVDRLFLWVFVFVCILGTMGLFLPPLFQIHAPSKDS
Chain of Neuronal acetylcholine receptor; alpha4/beta2 (P09483 whole entry): as the sequence (P09483 whole entry) above
Chain of Neuronal acetylcholine receptor; alpha4/beta2 (P12390 whole entry): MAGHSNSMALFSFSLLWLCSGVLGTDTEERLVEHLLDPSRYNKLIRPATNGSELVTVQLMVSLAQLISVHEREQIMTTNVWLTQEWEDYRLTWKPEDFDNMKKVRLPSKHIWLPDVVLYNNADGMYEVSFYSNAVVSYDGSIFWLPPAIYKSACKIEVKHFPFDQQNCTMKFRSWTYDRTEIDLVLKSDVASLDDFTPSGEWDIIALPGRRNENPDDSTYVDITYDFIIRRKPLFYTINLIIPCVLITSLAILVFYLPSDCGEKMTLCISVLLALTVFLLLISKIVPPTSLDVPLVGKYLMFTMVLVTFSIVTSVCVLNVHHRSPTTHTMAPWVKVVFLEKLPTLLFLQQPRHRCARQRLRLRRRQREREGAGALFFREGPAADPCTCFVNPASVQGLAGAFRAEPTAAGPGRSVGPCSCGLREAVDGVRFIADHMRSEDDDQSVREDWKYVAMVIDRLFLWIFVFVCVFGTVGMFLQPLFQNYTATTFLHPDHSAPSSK
T2 sequence (P36544 whole entry): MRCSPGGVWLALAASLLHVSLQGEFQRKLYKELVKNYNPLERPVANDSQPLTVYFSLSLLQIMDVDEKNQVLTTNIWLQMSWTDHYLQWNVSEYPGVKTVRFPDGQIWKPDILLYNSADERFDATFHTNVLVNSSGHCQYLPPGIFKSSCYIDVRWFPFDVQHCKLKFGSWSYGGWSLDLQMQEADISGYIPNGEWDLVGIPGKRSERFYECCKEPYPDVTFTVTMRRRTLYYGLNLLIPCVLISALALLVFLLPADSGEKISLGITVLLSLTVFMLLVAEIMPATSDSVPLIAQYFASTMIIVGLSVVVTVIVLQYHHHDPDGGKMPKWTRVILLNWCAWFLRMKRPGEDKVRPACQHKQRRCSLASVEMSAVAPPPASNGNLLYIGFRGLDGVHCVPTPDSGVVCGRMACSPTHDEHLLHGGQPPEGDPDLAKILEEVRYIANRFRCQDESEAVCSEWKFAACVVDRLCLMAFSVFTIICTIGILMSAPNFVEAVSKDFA
T1 sequence (P04757 whole entry): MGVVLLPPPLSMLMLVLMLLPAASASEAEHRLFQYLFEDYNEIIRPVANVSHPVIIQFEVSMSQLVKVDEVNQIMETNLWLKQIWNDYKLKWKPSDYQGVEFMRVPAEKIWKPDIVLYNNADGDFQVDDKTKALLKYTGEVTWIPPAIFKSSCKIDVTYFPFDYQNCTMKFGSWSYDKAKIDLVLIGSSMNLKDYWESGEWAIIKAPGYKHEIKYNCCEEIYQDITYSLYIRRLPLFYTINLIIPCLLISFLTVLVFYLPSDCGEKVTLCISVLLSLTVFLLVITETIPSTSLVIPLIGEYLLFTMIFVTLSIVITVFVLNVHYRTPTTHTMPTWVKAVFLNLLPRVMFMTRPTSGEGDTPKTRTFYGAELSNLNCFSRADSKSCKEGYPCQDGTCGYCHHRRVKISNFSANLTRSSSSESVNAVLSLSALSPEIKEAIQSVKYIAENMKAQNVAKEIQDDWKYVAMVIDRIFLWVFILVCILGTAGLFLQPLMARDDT
T1 sequence (P12392 whole entry): as the sequence (P12392 whole entry) above

SMILES	Ki [1]	Ki [2]	Ki [3]	IC50 [4]	IC50 [5]	IC50 [6]	EC50 [7]	Activity [8]	Ratio Ki (Rattus norvegicus [9])	Ratio Ki (Rattus norvegicus [10])	Ratio Ki [11]	Activity [12]	Activity [13]
COc1cc2c(cc1OCc1ccccc1)CN(C)CC2	15 µM	300 µM	300 µM	> 300 µM	23 µM	30 µM	–	–	–	–	–	–	–
COc1cc2c(cc1OC)[C@H]1CCC[N+]1(C)CC2 (stereo not given in full)	2.4 µM	25 µM	25 µM	> 100 µM	7.2 µM	–	5.1 µM	–	–	–	–	–	–
C[N+]12CCC[C@H]1c1cc3c(cc1CC2)OCO3 (stereo not given in full)	25 µM	25 µM	25 µM	> 100 µM	> 100 µM	–	5.4 µM	–	–	–	–	–	–
COc1ccc2c(c1)CCN(C)C2	2.6 µM	25 µM	100 µM	> 100 µM	6.2 µM	> 100 µM	> 100 µM	–	–	–	–	–	–
c1c2c(cc3c1OCO3)C1CCCN1CC2 (stereo not given)	0.5 µM	9.3 µM	> 100 µM	–	2.3 µM	–	–	Active	–	–	–	–	–
COc1ccc2c(c1)C1CCC[N+]1(C)CC2 (stereo not given)	0.23 µM	0.92 µM	9.3 µM	50 µM	1.8 µM	–	1.2 µM	–	–	–	–	–	–
COc1cc2c(cc1O)C[N+](C)(C)CC2	0.4 µM	8.9 µM	25 µM	> 100 µM	1.2 µM	–	0.99 µM	–	–	–	–	–	–
COc1cc2c(cc1OCc1ccccc1)CCN1CCCC21 (stereo not given)	6.3 µM	300 µM	100 µM	100 µM	30 µM	5.7 µM	–	–	–	–	–	–	–
C[N+]12CCCC1c1ccccc1CC2 (stereo not given)	17 µM	25 µM	50 µM	> 100 µM	50 µM	–	2.2 µM	–	–	–	–	–	–
COc1ccc2c(c1)C1CCCN1CC2 (stereo not given)	1.4 µM	3.3 µM	100 µM	> 100 µM	9.1 µM	–	–	Active	–	–	–	–	–
COc1ccc2c(c1)CC[N+]1(C)CCCC21 (stereo not given)	3.6 µM	12 µM	25 µM	100 µM	30 µM	–	5.2 µM	–	–	–	–	–	–
COc1cc2c(cc1OCc1ccccc1)C1CCCN1CC2 (stereo not given)	50 µM	300 µM	300 µM	> 100 µM	50 µM	11 µM	–	–	–	–	–	–	–
C[N+]1(C)CCc2cc3c(cc2C1)OCO3	0.38 µM	30 µM	50 µM	> 300 µM	12 µM	–	2.6 µM	–	80	130	–	–	–
COC1CC=C2CCN3CCC4=C(CC(=O)OC4)[C@]23C1 (stereo not given in full)	0.65 µM	25 µM	100 µM	100 µM	0.6 µM	100 µM	–	–	–	–	–	–	–
C[N+]12CCCC1c1cc3c(cc1CC2)OCO3 (stereo not given)	0.14 µM	50 µM	30 µM	30 µM	0.52 µM	–	2.6 µM	–	360	210	5	–	–
COc1cc2c(cc1OCc1ccccc1)C1CCC[N+]1(C)CC2 (stereo not given)	11 µM	300 µM	300 µM	300 µM	5.7 µM	–	–	–	–	–	–	Dose-dependent effect	inactive
COc1cc2c(cc1OC)C1CCC[N+]1(C)CC2 (stereo not given)	2.4 µM	30 µM	50 µM	100 µM	30 µM	–	7.5 µM	–	–	–	–	–	–
COc1ccc2c(c1)CC[N+](C)(C)C2	0.68 µM	1.5 µM	9.3 µM	> 100 µM	1.4 µM	–	4.4 µM	–	–	–	–	–	–
COc1ccc2c(c1)CCN1CCCC21 (stereo not given)	25 µM	100 µM	> 100 µM	> 100 µM	100 µM	> 100 µM	> 100 µM	–	–	–	–	–	–

SMILES	Ki [1]	Ki [2]	Ki [3]	IC50 [4]	IC50 [5]	IC50 [6]	EC50 [7]	Activity [8]	Ratio Ki (Rattus norvegicus [9])	Ratio Ki (Rattus norvegicus [10])	Ratio Ki [11]	Activity [12]	Activity [13]
COc1cc2c(cc1OCc1ccccc1)CCN(C)C2	2.9 µM	300 µM	300 µM	100 µM	24 µM	30 µM	–	–	–	–	–	–	–
c1c2c(cc3c1OCO3)[C@@H]1CCCN1CC2	4.5 µM	100 µM	> 100 µM	> 100 µM	30 µM	–	–	Active	–	–	–	–	–
COc1cc2c(cc1OC)C[N+](C)(C)CC2	0.63 µM	50 µM	100 µM	> 300 µM	11 µM	–	9 µM	–	–	–	–	–	–
COc1cc2c(cc1OC)[C@@H]1CCCN1CC2	> 100 µM	> 100 µM	> 100 µM	> 100 µM	> 100 µM	> 100 µM	> 100 µM	–	–	–	–	–	–
COc1cc2c(cc1OC)CN(C)CC2	–	–	–	–	–	> 100 µM	> 100 µM	–	–	–	–	–	–
CCC[N+]1(C)CCc2cc(OC)c(OC)cc2C1 (stereo not given)	14 µM	300 µM	300 µM	> 300 µM	30 µM	> 100 µM	> 100 µM	–	–	–	–	–	–
COc1cc2c(cc1O)CN(C)CC2	–	–	100 µM	100 µM	–	> 100 µM	> 100 µM	–	–	–	–	–	–
c1ccc2c(c1)CCN1CCCC21 (stereo not given)	8.5 µM	100 µM	100 µM	> 100 µM	15 µM	100 µM	–	–	–	–	–	–	–
COc1cc2c(cc1OCc1ccccc1)CC[N+]1(C)CCCC21 (stereo not given)	2.1 µM	300 µM	300 µM	300 µM	3.1 µM	–	–	–	–	–	–	Dose-dependent effect	inactive
COc1ccc(CC2c3cc(OC)c(OC)cc3CCN2C)cc1OC (stereo not given) [LAUDANOSINE]	100 µM	> 100 µM	> 100 µM	> 100 µM	> 100 µM	> 100 µM	> 100 µM	–	–	–	–	–	–
CN1CCc2cc3c(cc2C1)OCO3	17 µM	–	–	–	–	> 100 µM	> 100 µM	–	–	–	–	–	–
C=CC[N+]1(C)CCc2cc(OC)c(OC)cc2C1 (stereo not given)	30 µM	300 µM	> 300 µM	> 300 µM	30 µM	> 100 µM	> 100 µM	–	–	–	–	–	–
CC[N+]1(C)CCc2cc(OC)c(OC)cc2C1 (stereo not given)	9.7 µM	> 300 µM	> 300 µM	> 300 µM	11 µM	–	–	Active	–	–	–	–	–
COc1cc2c(cc1OC)[C@H]1CCCN1CC2	2.5 µM	100 µM	100 µM	> 100 µM	16 µM	> 100 µM	> 100 µM	–	–	–	–	–	–
COc1cc2c(cc1OC)C[N+](C)(Cc1ccccc1)CC2 (stereo not given)	30 µM	> 300 µM	300 µM	> 300 µM	30 µM	2 µM	–	–	–	–	–	–	–
COc1cc2c(cc1OC)[C@@H]1CCC[N+]1(C)CC2 (stereo not given in full)	25 µM	7.5 µM	25 µM	> 100 µM	> 100 µM	–	6.5 µM	–	–	–	–	–	–
COc1cc2c(cc1OC)C1CCCN1CC2 (stereo not given)	4.6 µM	–	100 µM	–	30 µM	> 100 µM	> 100 µM	–	–	–	–	–	–
COc1cc2c(cc1OCc1ccccc1)C[N+](C)(C)CC2	4.5 µM	17 µM	30 µM	> 300 µM	30 µM	–	–	–	–	–	–	–	inactive
